According to ChEMBL document CHEMBL3259810, “Design and synthesis of 3,4-dihydro-2H-benzo[h]chromene derivatives as potential NF-κB inhibitors” (Bioorg Med Chem Lett, 2014):

Legend:
[1] = target: T1, Nuclear factor NF-kappa-B complex (Homo sapiens) (UniProt Q00653+P19838+Q04206); assay: Inhibition of transcriptional activity of NF-kappaB (unknown origin) transfected in LPS-stimulated mouse RAW264.7 cells at 100 uM after 16 hrs by secretory alkaline phosphatase reporter gene assay relative to control; assay type: cell-based
Procedure, shortened: (§1)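 LPS-stimulated RAW 264.7 macrophages carrying NF-κB-driven SEAP reporter; cell-free media heated 65℃ 5 min, then reacted with 500 µM 4-methylumbelliferyl phosphate, 2 M diethanolamine, 1 mM MgCl₂ in the dark at room temperature for 1 h. Fluorescence read at excitation 360 nm / emission 449 nm (RFU). Percent inhibition tested at 100 μM; IC₅₀ as mean of three experiments.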

NCI-H23 = assay: Cytotoxicity against human NCI-H23 cells assessed as growth inhibition after 72 hrs by SRB assay; assay type: functional; settings: NCI-H23, 72 h
[2] = target: Nuclear factor NF-kappa-B complex (Homo sapiens, UniProt P19838+Q00653+Q04206); assay: Inhibition of transcriptional activity of NF-kappaB (unknown origin) transfected in LPS-stimulated mouse RAW264.7 cells after 16 hrs by secretory alkaline phosphatase reporter gene assay; assay type: cell-based; procedure, shortened: as §1
[3] = target: T1, Nuclear factor NF-kappa-B complex (Homo sapiens); assay: Potency index, ratio of PDTC IC50 to compound IC50 for inhibition of transcriptional activity of NF-kappaB (unknown origin) transfected in LPS-stimulated mouse RAW264.7 cells

Chain of Nuclear factor NF-kappa-B complex (P19838 1-433 limits assumed): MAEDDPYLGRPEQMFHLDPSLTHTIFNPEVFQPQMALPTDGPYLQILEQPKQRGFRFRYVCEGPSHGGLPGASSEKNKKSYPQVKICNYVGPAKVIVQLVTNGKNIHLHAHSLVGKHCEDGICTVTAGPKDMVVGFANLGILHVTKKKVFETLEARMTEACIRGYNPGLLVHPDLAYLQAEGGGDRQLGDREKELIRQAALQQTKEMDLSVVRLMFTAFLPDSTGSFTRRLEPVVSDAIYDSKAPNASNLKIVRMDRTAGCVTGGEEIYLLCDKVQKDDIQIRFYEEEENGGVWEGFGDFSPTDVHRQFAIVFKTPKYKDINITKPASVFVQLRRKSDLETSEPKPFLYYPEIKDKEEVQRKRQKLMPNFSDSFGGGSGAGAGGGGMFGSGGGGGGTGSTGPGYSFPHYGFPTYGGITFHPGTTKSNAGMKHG
Chain of Nuclear factor NF-kappa-B complex (Q00653 1-454 limits assumed): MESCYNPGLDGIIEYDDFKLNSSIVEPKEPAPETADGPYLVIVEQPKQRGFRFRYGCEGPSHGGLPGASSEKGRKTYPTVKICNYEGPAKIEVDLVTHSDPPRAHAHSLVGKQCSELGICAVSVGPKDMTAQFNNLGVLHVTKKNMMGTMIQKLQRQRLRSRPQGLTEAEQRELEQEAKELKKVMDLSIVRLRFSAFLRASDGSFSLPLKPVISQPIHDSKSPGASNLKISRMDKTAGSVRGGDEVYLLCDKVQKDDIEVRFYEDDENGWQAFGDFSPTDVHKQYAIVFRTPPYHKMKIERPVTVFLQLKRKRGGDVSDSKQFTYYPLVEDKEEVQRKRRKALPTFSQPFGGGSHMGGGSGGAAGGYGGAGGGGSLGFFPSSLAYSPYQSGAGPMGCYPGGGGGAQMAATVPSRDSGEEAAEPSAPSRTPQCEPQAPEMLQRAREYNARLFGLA
Chain of Nuclear factor NF-kappa-B complex (Q04206 whole entry): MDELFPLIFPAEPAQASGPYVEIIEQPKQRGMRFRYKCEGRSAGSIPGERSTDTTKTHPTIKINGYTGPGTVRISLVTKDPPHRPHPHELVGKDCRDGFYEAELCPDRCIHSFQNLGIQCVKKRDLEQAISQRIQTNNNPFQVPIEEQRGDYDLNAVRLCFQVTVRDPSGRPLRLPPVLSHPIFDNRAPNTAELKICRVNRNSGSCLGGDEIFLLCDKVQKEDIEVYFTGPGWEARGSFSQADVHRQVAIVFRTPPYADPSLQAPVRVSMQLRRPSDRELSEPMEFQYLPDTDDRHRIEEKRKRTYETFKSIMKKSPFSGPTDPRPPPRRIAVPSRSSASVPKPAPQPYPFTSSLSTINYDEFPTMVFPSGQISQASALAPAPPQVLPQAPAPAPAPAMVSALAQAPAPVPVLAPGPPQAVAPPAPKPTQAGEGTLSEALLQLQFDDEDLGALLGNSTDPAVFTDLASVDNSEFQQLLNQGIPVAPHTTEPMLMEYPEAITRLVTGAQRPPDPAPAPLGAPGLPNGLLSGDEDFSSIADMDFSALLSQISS
T1 sequence (P19838 whole entry, looked up): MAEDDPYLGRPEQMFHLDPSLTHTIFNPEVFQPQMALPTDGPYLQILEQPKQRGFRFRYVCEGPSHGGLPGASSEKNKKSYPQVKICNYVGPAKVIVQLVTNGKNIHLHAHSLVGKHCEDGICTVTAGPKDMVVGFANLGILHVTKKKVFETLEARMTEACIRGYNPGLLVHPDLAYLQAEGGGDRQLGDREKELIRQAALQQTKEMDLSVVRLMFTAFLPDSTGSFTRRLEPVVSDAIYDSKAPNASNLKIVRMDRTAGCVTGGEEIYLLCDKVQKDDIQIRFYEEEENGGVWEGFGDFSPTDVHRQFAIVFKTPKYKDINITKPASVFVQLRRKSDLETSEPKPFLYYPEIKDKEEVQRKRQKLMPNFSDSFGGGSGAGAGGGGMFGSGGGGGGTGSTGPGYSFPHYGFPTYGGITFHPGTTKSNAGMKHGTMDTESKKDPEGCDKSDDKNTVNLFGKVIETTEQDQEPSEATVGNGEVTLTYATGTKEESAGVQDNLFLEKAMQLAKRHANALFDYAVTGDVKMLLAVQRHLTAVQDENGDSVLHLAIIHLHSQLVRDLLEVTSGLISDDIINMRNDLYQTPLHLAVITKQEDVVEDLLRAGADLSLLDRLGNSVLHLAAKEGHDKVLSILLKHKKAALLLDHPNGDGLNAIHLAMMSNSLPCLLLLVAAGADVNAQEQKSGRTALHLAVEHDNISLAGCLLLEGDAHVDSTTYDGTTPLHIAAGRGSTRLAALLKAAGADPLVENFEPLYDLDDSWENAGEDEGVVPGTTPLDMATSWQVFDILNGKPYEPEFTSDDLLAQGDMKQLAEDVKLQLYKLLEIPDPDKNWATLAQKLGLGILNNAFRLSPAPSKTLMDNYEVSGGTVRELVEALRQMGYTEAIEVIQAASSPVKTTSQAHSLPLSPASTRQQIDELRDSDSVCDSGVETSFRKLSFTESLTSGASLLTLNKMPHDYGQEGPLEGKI
T1 sequence (Q00653 whole entry, looked up): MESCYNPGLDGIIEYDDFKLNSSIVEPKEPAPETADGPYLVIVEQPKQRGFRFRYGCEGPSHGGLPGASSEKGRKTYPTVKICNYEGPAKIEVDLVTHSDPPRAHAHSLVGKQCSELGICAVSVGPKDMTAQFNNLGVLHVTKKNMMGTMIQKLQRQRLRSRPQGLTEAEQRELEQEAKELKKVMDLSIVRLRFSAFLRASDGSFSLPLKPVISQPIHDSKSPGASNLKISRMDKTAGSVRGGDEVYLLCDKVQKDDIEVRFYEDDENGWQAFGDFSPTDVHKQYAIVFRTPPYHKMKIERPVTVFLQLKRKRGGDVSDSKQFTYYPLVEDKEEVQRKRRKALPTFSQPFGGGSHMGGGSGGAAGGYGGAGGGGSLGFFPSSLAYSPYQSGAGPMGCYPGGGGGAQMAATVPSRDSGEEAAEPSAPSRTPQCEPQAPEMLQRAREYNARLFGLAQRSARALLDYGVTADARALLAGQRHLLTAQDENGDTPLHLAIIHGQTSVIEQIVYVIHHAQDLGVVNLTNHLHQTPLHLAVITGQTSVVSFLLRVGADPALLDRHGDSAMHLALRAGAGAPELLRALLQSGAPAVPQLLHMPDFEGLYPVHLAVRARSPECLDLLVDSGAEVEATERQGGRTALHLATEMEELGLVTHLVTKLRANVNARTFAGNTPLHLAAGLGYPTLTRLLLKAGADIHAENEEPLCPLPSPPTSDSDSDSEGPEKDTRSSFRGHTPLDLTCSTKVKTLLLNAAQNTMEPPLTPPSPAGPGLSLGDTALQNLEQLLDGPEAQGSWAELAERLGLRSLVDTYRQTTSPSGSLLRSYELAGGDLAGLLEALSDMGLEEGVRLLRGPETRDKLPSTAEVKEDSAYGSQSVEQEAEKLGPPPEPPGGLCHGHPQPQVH
T1 sequence (Q04206 whole entry, looked up): as the sequence (Q04206 whole entry) above

Row | inhibition [1] [%] | IC50 [2] [µM] | Ratio IC50 [3] | Compound | GI50 (NCI-H23) [µM]
1 | > 100 | 12.9 | – | O=C(Nc1ccc(C(F)(F)F)cc1)C1CCc2ccc3ccccc3c2O1 (stereo unspecified) | 3.48
2 | 88 | 44.5 | – | COc1ccc(NCC2CCc3ccc4ccccc4c3O2)cc1 (stereo unspecified) | 12.8
3 | > 100 | 48.6 | – | O=C(NCC1CCc2ccc3ccccc3c2O1)c1ccccc1 (stereo unspecified) | 11.4
4 | 35 | – | – | CC(=O)NCC1CCc2ccc3ccccc3c2O1 (stereo unspecified) | > 30
5 | 40 | – | – | O=C(Nc1ccc(Cl)c(Cl)c1)C1CCc2ccc3ccccc3c2O1 (stereo unspecified) | 23.5
6 | 39 | – | – | CCNCC1CCc2ccc3ccccc3c2O1 (stereo unspecified) | > 30
7 | > 100 | 2.4 | 15 | O=C(Nc1ccccc1C(F)(F)F)C1CCc2ccc3ccccc3c2O1 (stereo unspecified) | 0.521
8 | > 100 | 12.9 | – | COc1ccc(NC(=O)C2CCc3ccc4ccccc4c3O2)cc1 (stereo unspecified) | 3.98
9 | 31 | – | – | CC(C)C(=O)NCC1CCc2ccc3ccccc3c2O1 (stereo unspecified) | > 30
10 | 77 | 56.3 | – | CC(C)CC(=O)NCC1CCc2ccc3ccccc3c2O1 (stereo unspecified) | > 30
11 | 87 | 27.9 | – | O=C(Nc1cccc(Cl)c1)C1CCc2ccc3ccccc3c2O1 (stereo unspecified) | > 30
12 | 49 | – | – | c1ccc(NCC2CCc3ccc4ccccc4c3O2)cc1 (stereo unspecified) | 25.8
13 | 66 | 63.8 | – | O=C(Nc1cc(C(F)(F)F)cc(C(F)(F)F)c1)C1CCc2ccc3ccccc3c2O1 (stereo unspecified) | 11.2
14 | 42 | – | – | FC(F)(F)c1ccc(NCC2CCc3ccc4ccccc4c3O2)cc1 (stereo unspecified) | > 30
15 | > 100 | 14.6 | – | c1ccc(CNCC2CCc3ccc4ccccc4c3O2)cc1 (stereo unspecified) | 10.4
16 | 52 | 96.7 | – | O=C(Nc1cc(Cl)cc(Cl)c1)C1CCc2ccc3ccccc3c2O1 (stereo unspecified) | > 30
17 | 96 | 56.3 | – | FC(F)(F)c1cc(NCC2CCc3ccc4ccccc4c3O2)cc(C(F)(F)F)c1 (stereo unspecified) | 14.6
18 | 94 | 26.5 | – | Clc1ccc(NCC2CCc3ccc4ccccc4c3O2)cc1 (stereo unspecified) | 29.8
19 | 62 | 43.5 | – | O=C(Nc1ccccc1)C1CCc2ccc3ccccc3c2O1 (stereo unspecified) | > 30
20 | > 100 | 25.9 | – | CC(C)CCNCC1CCc2ccc3ccccc3c2O1 (stereo unspecified) | 11.3
21 | 91 | 12.3 | – | O=C(Nc1ccccc1O)C1CCc2ccc3ccccc3c2O1 (stereo unspecified) | > 30
22 | > 100 | 27.1 | – | CC(C)CNCC1CCc2ccc3ccccc3c2O1 (stereo unspecified) | 11.7
23 | > 100 | 5 | – | O=C(Nc1ccc(O)cc1)C1CCc2ccc3ccccc3c2O1 (stereo unspecified) | 11.3
24 | 36 | – | – | Clc1cccc(NCC2CCc3ccc4ccccc4c3O2)c1 (stereo unspecified) | 17.2
25 | > 100 | 5.8 | – | O=C(Nc1ccc(Cl)cc1)C1CCc2ccc3ccccc3c2O1 (stereo unspecified) | 2.79
26 | – | 40.1 | – | COc1cc2c(cc1O)CCC(C(=O)Nc1ccccc1)O2 (stereo unspecified) | –

Row | Compound | inhibition [1] [%] | IC50 [2] [µM] | Ratio IC50 [3] | GI50 (NCI-H23) [µM]
27 | S=C(S)N1CCCC1 [PYRROLIDINE DITHIOCARBAMATE] | – | 37.2 | – | –
